# From publication PMC6919324 (European journal of pharmaceutics and biopharmaceutics : …, 2019)
# Legend:
# [1] = biological target: T1, P-gp (Homo sapiens, UniProt P08183); assay: Caco-2 transwell basolateral to apical transport of P-gp substrates; format: in vitro ADME
# [2] = biological target: P-gp (Mus musculus, UniProt P21447); assay: Ex vivo mouse jejunum intestinal sac, mucosal to serosal R123 transport; format: in vitro ADME, BALB/c mice; settings: BALB/c, with microdevices, 3000 microdevices/cm^2
# Method in brief: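 Intestinal sacs from three BALB/c mice aged 18–20 weeks, with one end tied off, were incubated in media at 37°C. Over time the serosal-side solution was removed and replaced with fresh media. Fluorescence of the removed solution was read at excitation 495 nm and emission 560 nm.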
# [3] = biological target: T1, P-gp; assay: Biosimilar mucus transport study of R123 in Caco-2 transwells; format: in vitro ADME
# T1 sequence (P08183 whole entry): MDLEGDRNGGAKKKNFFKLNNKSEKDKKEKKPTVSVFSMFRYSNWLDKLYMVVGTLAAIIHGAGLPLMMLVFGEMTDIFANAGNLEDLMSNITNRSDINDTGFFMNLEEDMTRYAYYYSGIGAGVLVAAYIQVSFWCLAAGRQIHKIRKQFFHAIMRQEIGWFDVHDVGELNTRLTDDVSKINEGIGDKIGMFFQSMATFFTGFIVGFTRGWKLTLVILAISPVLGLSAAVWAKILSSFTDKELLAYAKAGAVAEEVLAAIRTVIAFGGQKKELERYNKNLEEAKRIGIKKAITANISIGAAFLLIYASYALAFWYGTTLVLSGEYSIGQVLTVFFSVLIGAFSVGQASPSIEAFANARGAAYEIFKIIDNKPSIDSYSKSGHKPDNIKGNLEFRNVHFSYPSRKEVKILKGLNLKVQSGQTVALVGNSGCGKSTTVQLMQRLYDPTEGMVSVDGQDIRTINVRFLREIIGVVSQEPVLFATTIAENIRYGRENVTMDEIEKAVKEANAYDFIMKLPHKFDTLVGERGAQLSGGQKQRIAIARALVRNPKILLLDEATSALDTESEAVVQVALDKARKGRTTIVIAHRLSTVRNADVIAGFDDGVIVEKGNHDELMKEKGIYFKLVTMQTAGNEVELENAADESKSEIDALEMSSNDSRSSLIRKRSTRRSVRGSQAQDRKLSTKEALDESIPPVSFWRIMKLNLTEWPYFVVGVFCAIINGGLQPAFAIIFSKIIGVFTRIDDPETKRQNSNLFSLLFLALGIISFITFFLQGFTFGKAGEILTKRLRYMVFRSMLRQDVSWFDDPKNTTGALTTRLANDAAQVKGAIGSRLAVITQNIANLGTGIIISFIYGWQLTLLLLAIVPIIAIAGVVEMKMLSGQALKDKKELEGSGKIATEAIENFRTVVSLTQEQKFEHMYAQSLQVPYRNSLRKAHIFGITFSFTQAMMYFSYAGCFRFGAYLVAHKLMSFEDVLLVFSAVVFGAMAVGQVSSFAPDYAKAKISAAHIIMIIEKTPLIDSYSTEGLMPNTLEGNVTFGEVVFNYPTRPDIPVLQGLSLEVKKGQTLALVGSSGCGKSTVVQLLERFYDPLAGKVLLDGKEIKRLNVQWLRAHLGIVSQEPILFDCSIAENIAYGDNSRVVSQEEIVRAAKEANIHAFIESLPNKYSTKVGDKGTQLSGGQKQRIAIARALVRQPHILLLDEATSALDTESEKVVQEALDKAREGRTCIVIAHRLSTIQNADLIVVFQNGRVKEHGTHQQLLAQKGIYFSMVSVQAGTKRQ
# Sequence of P-gp (Mus musculus, UniProt P21447) (P21447 whole entry): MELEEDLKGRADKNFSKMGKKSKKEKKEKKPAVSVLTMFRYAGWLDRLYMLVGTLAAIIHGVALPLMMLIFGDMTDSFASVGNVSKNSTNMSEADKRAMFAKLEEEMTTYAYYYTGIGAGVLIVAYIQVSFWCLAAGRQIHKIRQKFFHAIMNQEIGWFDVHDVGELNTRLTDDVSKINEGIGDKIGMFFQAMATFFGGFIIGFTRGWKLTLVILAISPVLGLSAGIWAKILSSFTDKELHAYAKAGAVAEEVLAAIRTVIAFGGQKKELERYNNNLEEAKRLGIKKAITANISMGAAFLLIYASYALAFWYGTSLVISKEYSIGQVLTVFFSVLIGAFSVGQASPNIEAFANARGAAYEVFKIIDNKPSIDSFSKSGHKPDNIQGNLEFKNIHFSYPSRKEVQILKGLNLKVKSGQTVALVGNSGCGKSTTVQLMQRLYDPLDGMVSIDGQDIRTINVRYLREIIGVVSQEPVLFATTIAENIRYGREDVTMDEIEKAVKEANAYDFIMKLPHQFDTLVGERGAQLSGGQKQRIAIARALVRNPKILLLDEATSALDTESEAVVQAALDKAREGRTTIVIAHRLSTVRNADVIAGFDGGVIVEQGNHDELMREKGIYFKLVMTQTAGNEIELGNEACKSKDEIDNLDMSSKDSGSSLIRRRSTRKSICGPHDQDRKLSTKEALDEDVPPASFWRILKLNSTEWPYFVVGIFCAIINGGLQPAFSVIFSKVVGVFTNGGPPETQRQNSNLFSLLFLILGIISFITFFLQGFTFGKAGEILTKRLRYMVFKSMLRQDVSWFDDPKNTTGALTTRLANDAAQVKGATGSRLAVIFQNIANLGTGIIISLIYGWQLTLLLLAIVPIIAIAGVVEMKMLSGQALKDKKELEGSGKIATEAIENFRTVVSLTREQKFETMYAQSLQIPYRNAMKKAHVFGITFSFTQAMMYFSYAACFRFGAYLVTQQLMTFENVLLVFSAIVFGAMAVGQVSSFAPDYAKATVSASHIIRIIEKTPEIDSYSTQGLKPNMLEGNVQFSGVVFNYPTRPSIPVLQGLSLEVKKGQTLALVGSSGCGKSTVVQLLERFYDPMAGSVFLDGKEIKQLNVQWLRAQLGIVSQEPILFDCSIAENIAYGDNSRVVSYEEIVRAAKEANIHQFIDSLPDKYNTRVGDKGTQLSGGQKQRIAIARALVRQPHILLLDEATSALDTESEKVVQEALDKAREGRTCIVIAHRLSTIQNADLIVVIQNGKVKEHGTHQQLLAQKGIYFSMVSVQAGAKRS
Papp B→A [1] [×10⁻⁶ cm/s],Papp at 5 µM [2] [×10⁻⁶ cm/s],Papp B→A at 5 µM [3] [×10⁻⁶ cm/s],Compound
1.9 ± 0.35,–,–,"COc1cccc2c1C(=O)c1c(O)c3c(c(O)c1C2=O)C[C@@](O)(C(=O)CO)C[C@@H]3O[C@H]1C[C@H](N)[C@H](O)[C@H](C)O1 [Doxorubicin, doxorubicin]"
8.03 ± 3.5,0.35,9.25 ± 3.8,"COC(=O)c1ccccc1-c1c2ccc(=N)cc-2oc2cc(N)ccc12 [R123, rhodamine 123]"
